In ChEMBL document CHEMBL4049407, “Positional Scanning Identifies the Molecular Determinants of a High Affinity Multi-Leucine Inhibitor for Furin and PACE4” (J Med Chem, 2017):
Peptide text beside a SMILES is read from it. * marks the point of attachment. FITC = O=C1OC2(c3ccc(O)cc3Oc3cc(O)ccc32)c2ccc(NC(=S)*)cc21; NH(4-amidinobenzyl) = N=C(N)c1ccc(CN*)cc1; βAla = NCCC(=O)O

Legend:
[1] = Drug uptake in human DU145 cells assessed as geometric mean fluorescence intensity after 1 hr by propidium iodine-staining based FACS analysis; format: ADME, cell-based; conditions: du-145, 1 h
Outline: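 DU145 cells exposed 1 h to FITC-labelled peptide (10 µM) in serum-free RPMI, detached with trypsin:EDTA and pelleted, with no trypsin wash. Dead cells excluded by 2 min propidium iodide (10 µg/mL). Flow cytometry read 10 000 events/sample, and uptake was given as geometric mean fluorescence.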

[2] = Drug uptake in human DU145 cells assessed as geometric mean fluorescence intensity preincubated for 1 hr followed by trypsin washout for 5 mins by propidium iodine-staining based FACS analysis; format: ADME, cell-based; conditions: du-145, 5 min
Outline: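 DU145 cells given FITC-labelled peptide (10 µM) for 1 h in serum-free RPMI, harvested by trypsin:EDTA, then washed twice with 0.05% trypsin for 5 min at 37 °C to strip membrane-bound peptide. Propidium iodide (10 µg/mL, 2 min) excluded damaged cells. 10 000 events/sample were read by flow cytometry as geometric mean fluorescence.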

LNCaP = test: Antiproliferative activity against human LNCAP cells assessed as reduction in metabolic activity after 72 hrs by MTT assay; format: functional, cell-based
Outline: (§1)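 Cells kept at 37°C, 5% CO2 in RPMI 1640 (DU145 with 5% FBS, 1500 cells/well; LNCaP with 10% FBS, 2500 cells/well) on poly-L-lysine coated plates. Peptides added 24 h after plating in fresh serum medium at 0, 1, 10, 25, 50, 75, 100, 250 µM for 72 h. MTT 1 mg/mL final for 4 h; formazan dissolved in 2-propanol HCl. Signal normalised to water vehicle; IC50 from dose-response curves.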

Furin = Furin (Homo sapiens, UniProt P09958); test: Inhibition of recombinant human furin expressed in drosophila S2 cells using pyrGlu-Arg-Thr-Lys-Arg-7-amido-4-methylcoumarin as substrate after 60 mins by spectrofluorometry method; format: cell-based
Chain of Furin (P09958 whole entry): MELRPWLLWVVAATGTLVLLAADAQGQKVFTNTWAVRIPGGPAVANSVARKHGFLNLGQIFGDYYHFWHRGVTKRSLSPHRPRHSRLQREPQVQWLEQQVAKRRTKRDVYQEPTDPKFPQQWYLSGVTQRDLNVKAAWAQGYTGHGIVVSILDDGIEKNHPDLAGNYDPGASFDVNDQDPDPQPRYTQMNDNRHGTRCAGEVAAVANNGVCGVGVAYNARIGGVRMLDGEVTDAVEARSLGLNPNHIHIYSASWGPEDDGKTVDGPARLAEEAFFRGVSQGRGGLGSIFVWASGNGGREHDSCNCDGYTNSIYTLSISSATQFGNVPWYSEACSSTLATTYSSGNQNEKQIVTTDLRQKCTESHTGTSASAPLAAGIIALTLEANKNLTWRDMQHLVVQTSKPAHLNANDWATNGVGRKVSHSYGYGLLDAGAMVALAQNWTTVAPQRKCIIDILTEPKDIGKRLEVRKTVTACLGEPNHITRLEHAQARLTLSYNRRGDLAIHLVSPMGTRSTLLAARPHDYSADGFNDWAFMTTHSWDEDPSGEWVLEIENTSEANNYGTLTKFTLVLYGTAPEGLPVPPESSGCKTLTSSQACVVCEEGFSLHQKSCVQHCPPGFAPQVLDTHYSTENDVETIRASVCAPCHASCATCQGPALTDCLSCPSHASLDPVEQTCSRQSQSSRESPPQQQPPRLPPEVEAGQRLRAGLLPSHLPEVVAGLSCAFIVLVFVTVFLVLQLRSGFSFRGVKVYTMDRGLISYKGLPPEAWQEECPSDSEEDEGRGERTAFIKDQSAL
Outline: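 Human recombinant purified furin at 2 units/100 µL (0.54 nM), in 100 mM HEPES pH 7.5, 1 mM CaCl2, 1 mM β-mercaptoethanol, 1.8 mg/mL BSA. His-containing peptides run instead in 20 mM BisTris pH 6.5 with the same additives. Substrate 100 µM, KM 5.04 µM. Inhibitor 1 nM to 10 µM; 60 min at 37°C. Fluorescence ex 370 / em 460 nm. Ki by Morrison equation; triplicate experiments, mean ± SD.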

Homo sapiens = species on record: Homo sapiens; test: Selectivity index, ratio of Ki for recombinant human furin expressed in drosophila S2 cells to Ki for recombinant human PACE4 expressed in drosophila S2 cells; format: cell-based
Outline: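 Ratio Ki(furin)/Ki(PACE4). […] PACE4 buffer was BisTris pH 6.5; furin buffer was HEPES pH 7.5, or BisTris pH 6.5 for His peptides. Ki fitted by Morrison equation from three independent experiments.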

[3] = molecular target: T1, Proprotein convertase subtilisin/kexin type 6 (Homo sapiens, UniProt P29122); test: Inhibition of recombinant human PACE4 expressed in drosophila S2 cells using pyrGlu-Arg-Thr-Lys-Arg-7-amido-4-methylcoumarin as substrate after 60 mins by spectrofluorometry method; format: cell-based
T1 sequence (P29122 whole entry): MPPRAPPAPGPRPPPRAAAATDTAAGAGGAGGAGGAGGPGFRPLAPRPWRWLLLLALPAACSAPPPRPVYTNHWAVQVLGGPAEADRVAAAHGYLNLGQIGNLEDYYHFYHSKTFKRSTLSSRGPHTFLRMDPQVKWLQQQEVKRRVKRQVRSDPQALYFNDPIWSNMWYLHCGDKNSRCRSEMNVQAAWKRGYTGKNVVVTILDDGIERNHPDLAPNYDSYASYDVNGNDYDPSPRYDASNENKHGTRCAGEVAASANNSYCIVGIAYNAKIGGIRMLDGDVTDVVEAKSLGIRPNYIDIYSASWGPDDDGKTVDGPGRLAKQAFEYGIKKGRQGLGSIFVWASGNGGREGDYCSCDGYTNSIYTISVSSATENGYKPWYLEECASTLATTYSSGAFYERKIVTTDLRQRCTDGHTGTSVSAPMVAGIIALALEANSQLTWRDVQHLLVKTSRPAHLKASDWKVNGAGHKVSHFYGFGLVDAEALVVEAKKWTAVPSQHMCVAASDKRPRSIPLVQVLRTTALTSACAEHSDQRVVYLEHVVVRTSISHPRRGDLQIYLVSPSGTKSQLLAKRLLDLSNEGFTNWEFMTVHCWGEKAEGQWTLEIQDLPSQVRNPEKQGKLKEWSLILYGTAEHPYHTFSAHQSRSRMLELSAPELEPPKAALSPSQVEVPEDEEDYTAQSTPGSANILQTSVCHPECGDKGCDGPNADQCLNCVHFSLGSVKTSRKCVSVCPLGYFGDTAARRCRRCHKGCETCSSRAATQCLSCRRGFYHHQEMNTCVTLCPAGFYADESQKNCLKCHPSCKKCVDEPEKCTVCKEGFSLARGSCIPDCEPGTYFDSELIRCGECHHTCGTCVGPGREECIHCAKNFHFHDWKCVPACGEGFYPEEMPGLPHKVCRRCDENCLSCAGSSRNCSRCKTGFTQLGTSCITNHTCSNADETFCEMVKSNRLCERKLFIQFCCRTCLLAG
Outline: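 Human recombinant purified PACE4 at 2 units/100 µL (20.18 nM), in 20 mM BisTris pH 6.5, 1 mM CaCl2, 1.8 mg/mL BSA. Substrate 100 µM, KM 4.035 µM. Inhibitor 1 nM to 10 µM; 60 min at 37°C. Fluorescence ex 370 / em 460 nm. Ki by Morrison tight-binding equation; three independent experiments, mean ± SD.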

DU-145 = test: Antiproliferative activity against human DU145 cells assessed as reduction in metabolic activity after 72 hrs by MTT assay; format: functional, cell-based; conditions: DU-145, 72 h; outline: as §1

| SMILES | Flu intensity [1] | Flu intensity [2] | IC50 (LNCaP) [nM] | Ki (Furin) [nM] | Ratio Ki (Homo sapiens) | Ki [3] [nM] | IC50 (DU-145) [nM] |
| --- | --- | --- | --- | --- | --- | --- | --- |
| CC(C)C[C@H](NC(=O)CCNC(=S)Nc1ccc2c(c1)C(=O)OC21c2ccc(O)cc2Oc2cc(O)ccc21)C(=O)N[C@@H](CC(C)C)C(=O)N[C@@H](CC(C)C)C(=O)N[C@@H](CC(C)C)C(=O)N[C@@H](CCCNC(=N)N)C(=O)N[C@H](C(=O)N[C@@H](CCCCN)C(=O)NCc1ccc(C(=N)N)cc1)C(C)C ({FITC-βAla}-LLLLRVK-{NH(4-amidinobenzyl)}) | 46.61 | 47.45 | – | – | – | – | – |
| CC(=O)N[C@@H](CC(C)C)C(=O)N[C@@H](CC(C)C)C(=O)N[C@@H](Cc1ccc(O)cc1)C(=O)N[C@@H](CC(C)C)C(=O)N[C@@H](CCCNC(=N)N)C(=O)N[C@H](C(=O)N[C@@H](CCCCN)C(=O)NCc1ccc(C(=N)N)cc1)C(C)C (Ac-LLYLRVK-{NH(4-amidinobenzyl)}) | – | – | 130000 | 5.9 | 1.2 | 4.8 | 50000 |
| CC[C@H](C)[C@H](NC(=O)[C@H](CC(C)C)NC(=O)[C@H](CC(C)C)NC(=O)[C@H](CC(C)C)NC(=O)CCNC(=S)Nc1ccc2c(c1)C(=O)OC21c2ccc(O)cc2Oc2cc(O)ccc21)C(=O)N[C@@H](CCCNC(=N)N)C(=O)N[C@H](C(=O)N[C@@H](CCCCN)C(=O)NCc1ccc(C(=N)N)cc1)C(C)C ({FITC-βAla}-LLLIRVK-{NH(4-amidinobenzyl)}) | 87.66 | 99.26 | – | – | – | – | – |
| CC[C@H](C)[C@H](NC(=O)[C@H](CC(C)C)NC(=O)[C@H](CC(C)C)NC(C)=O)C(=O)N[C@@H](CC(C)C)C(=O)N[C@@H](CCCNC(=N)N)C(=O)N[C@H](C(=O)N[C@@H](CCCCN)C(=O)NCc1ccc(C(=N)N)cc1)C(C)C (Ac-LLILRVK-{NH(4-amidinobenzyl)}) | – | – | 80000 | 30 | 3 | 10 | 32000 |
| CC(=O)N[C@@H](CC(C)C)C(=O)N[C@@H](Cc1ccccc1)C(=O)N[C@@H](CC(C)C)C(=O)N[C@@H](CC(C)C)C(=O)N[C@@H](CCCNC(=N)N)C(=O)N[C@H](C(=O)N[C@@H](CCCCN)C(=O)NCc1ccc(C(=N)N)cc1)C(C)C (Ac-LFLLRVK-{NH(4-amidinobenzyl)}) | – | – | 31000 | 7 | 0.9 | 8 | 36000 |
| CC(=O)N[C@@H](CC(C)C)C(=O)N[C@@H](CC(C)C)C(=O)N[C@@H](Cc1ccccc1)C(=O)N[C@@H](CC(C)C)C(=O)N[C@@H](CCCNC(=N)N)C(=O)N[C@H](C(=O)N[C@@H](CCCCN)C(=O)NCc1ccc(C(=N)N)cc1)C(C)C (Ac-LLFLRVK-{NH(4-amidinobenzyl)}) | – | – | 40000 | 5 | 0.3 | 16 | 38000 |
| CC(=O)N[C@@H](CO)C(=O)N[C@@H](CC(C)C)C(=O)N[C@@H](CC(C)C)C(=O)N[C@@H](CC(C)C)C(=O)N[C@@H](CCCNC(=N)N)C(=O)N[C@H](C(=O)N[C@@H](CCCCN)C(=O)NCc1ccc(C(=N)N)cc1)C(C)C (Ac-SLLLRVK-{NH(4-amidinobenzyl)}) | – | – | > 250000 | 4 | 0.7 | 6 | 100000 |
| CC(C)C[C@H](NC(=O)CCNC(=S)Nc1ccc2c(c1)C(=O)OC21c2ccc(O)cc2Oc2cc(O)ccc21)C(=O)N[C@@H](CC(C)C)C(=O)N[C@@H](CC(C)C)C(=O)N[C@@H](CCCNC(=N)N)C(=O)N[C@@H](CCCNC(=N)N)C(=O)N[C@H](C(=O)N[C@@H](CCCCN)C(=O)NCc1ccc(C(=N)N)cc1)C(C)C ({FITC-βAla}-LLLRRVK-{NH(4-amidinobenzyl)}) | 12.6 | 2.73 | – | – | – | – | – |
| CC(=O)N[C@@H](CC(=O)O)C(=O)N[C@@H](CC(C)C)C(=O)N[C@@H](CC(C)C)C(=O)N[C@@H](CC(C)C)C(=O)N[C@@H](CCCNC(=N)N)C(=O)N[C@H](C(=O)N[C@@H](CCCCN)C(=O)NCc1ccc(C(=N)N)cc1)C(C)C (Ac-DLLLRVK-{NH(4-amidinobenzyl)}) | – | – | 40000 | 8 | 0.7 | 12 | 90000 |
